The target of assay [1] is T1, SPRY domain-containing SOCS box protein 2 (Mus musculus) (UniProt O88838).
T1 sequence (whole entry): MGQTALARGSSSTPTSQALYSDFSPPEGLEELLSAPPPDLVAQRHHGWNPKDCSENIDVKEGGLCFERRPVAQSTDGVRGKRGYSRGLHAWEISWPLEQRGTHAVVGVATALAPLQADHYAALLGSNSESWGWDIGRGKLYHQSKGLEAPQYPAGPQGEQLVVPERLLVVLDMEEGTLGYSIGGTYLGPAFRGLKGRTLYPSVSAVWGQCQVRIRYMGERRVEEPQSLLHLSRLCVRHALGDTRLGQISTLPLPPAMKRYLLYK
Briefly: Potency index, ratio of Ac-DINNNNH2 Kd to compound Kd for recombinant GST-tagged mouse SPSB2 (12 to 224 residues) expressed in Escherichia coli BL21 (DE3) by SPR analysis. (In general: SPR reads the build-up and loss of mass on a sensor chip optically.)

In assay [2] the target is T1, SPRY domain-containing SOCS box protein 2 (Mus musculus). Briefly: Binding affinity to recombinant GST-tagged mouse SPSB2 (12 to 224 residues) expressed in Escherichia coli BL21 (DE3) assessed as association rate by SPR analysis. In a few lines:
(§1)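 SPSB2 amine-coupled to a CM5 sensor chip. Peptidomimetics flowed over at increasing concentrations in running buffer (10 mM HEPES, 150 mM NaCl, 3 mM EDTA, 0.05% Tween 20, pH 7.4) at 25 °C. Sensorgrams fitted to a single-site binding model.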

For assay [3] the target is unchanged. Briefly: Binding affinity to recombinant GST-tagged mouse SPSB2 (12 to 224 residues) expressed in Escherichia coli BL21 (DE3) assessed as dissociation rate by SPR analysis. In a few lines: as §1
The species named for assay [4] is Mus musculus. Put plainly: Inhibition of recombinant GST-tagged mouse SPSB2 (12 to 224 residues) expressed in Escherichia coli BL21 (DE3)/ full length iNOS (unknown origin) interaction in LPS/IFN-gamma-stimulated mouse BMDM assessed as reduction in iNOS level preincubated for 2 hrs measured after 1 hr by Western blot analysis. In a few lines: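 Lysates of cultured murine BMDM incubated 2 h with 2.5 μg/mL GST-SPSB2 SPRY domain or GST alone, with or without 10 μM peptidomimetic. Then 1 h with glutathione Sepharose beads to pull down the complex. Bound iNOS detected by reducing SDS-PAGE, anti-iNOS immunoblot and ECL. Membrane reprobed with anti-GST to check loading.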

The target of assay [5] is T1, SPRY domain-containing SOCS box protein 2 (Mus musculus). Put plainly: Ratio of Kd for recombinant GST-tagged mouse SPSB2 (12 to 224 residues) expressed in Escherichia coli BL21 (DE3) by ITC method to Kd for recombinant GST-tagged mouse SPSB2 (12 to 224 residues) expressed in Escherichia coli BL21 by SPR analysis. For orientation: In ITC the heat of successive injections is recorded.

For assay [6] the target is unchanged. Put plainly: Binding affinity to mouse 5-F-Trp-SPSB2 assessed as downward shift of Trp207 residue resonance at protein to compound molar ratio of 1:5 by 19F-NMR spectroscopy. In a few lines: (§2)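 19F NMR of 5F-Trp-labelled SPSB2 with added peptidomimetic, recorded at 30 °C and 564 MHz on a cryoprobe tuned to 19F.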
The target in assay [7] is T2, SPRY domain-containing SOCS box protein 2 (Mus musculus, UniProt O88838).
T2 sequence (O88838 whole entry): T1 sequence (whole entry)
Put plainly: Binding affinity to recombinant GST-tagged mouse SPSB2 (12 to 224 residues) expressed in Escherichia coli BL21 (DE3) by SPR analysis. In a few lines: as §1

For assay [8], the target named is T2, SPRY domain-containing SOCS box protein 2. Briefly: Binding affinity to recombinant GST-tagged mouse SPSB2 (12 to 224 residues) expressed in Escherichia coli BL21 (DE3) by ITC method. Put shortly: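 ITC at 25 °C in 50 mM phosphate pH 7.4, 150 mM NaCl. Cell held 50 μM SPSB2, buffer-exchanged on a PD-10 column; syringe held compound from a 5 mM stock. Stirred at 1000 rpm. One 0.2 μL injection, then 29 injections of 1 μL. KD and ΔH from a nonlinear least-squares fit to a one-set-of-sites (1:1) model.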

In assay [9] the target is T1, SPRY domain-containing SOCS box protein 2 (Mus musculus). Briefly: Binding affinity to mouse 5-F-Trp-SPSB2 assessed as induction of sharpening of Trp207 resonance by measuring increase in peak height at protein to compound molar ratio of 1:5 by 19F-NMR spectroscopy. In a few lines: as §2

Broadly, the pKd is −log10 of the Kd, conventionally taken in molar units.

pKd: −log10 of the molar value. Active and inactive are the calls of the source. No cut-off for these calls is given here. Where a SMILES comes first, the peptide text is derived from it. Bridges are numbered along the chain shown (N, C = ends).

Take `CC[C@H](C)[C@@H]1NC(=O)[C@@H](CC(=O)O)OCc2ccccc2NC(=O)[C@H](CC(N)=O)NC(=O)[C@H](CC(N)=O)NC(=O)[C@@H](CC(N)=O)NC1=O`: the Ratio in [1] was found to be 10; in assay [5], 1.5. Besides, the K in assay [2] stood at 8.6 ×10⁵ /M/s; in assay [3] it was 2 ×10⁻² /s. The “Inhibition of SPSB2-iNOS interaction (qualitative)” value (shortened to “Inhibition”) in assay [4] was “Active”. The result in assay [6] was Active.

With `CC[C@H](C)[C@@H]1NC(=O)[C@@H](CC(=O)O)OCc2ccccc2NC(=O)[C@H](CC(N)=O)NC(=O)[C@H](CC(N)=O)NC(=O)[C@H](CC(N)=O)NC1=O`, the values for the pKd in [7] and in [8] were 7.54 and 7.35, respectively.

`CC[C@H](C)[C@@H]1NC(=O)[C@@H](CC(=O)O)OCC(=O)N(C)NC(=O)[C@H](CC(N)=O)NC(=O)[C@H](CC(N)=O)NC(=O)[C@@H](CC(N)=O)NC1=O`: the K was found to be 11.9 ×10⁵ /M/s in assay [2] and 8 ×10⁻² /s in assay [3]. Besides, the “Inhibition” value in [4] was “Active”. Also, in assay [6], the outcome was Active.

Consider `CC[C@H](C)[C@@H]1NC(=O)[C@H](CC(=O)O)OCCNC(=O)[C@H](CC(N)=O)NC(=O)[C@H](CC(N)=O)NC(=O)[C@H](CC(N)=O)NC1=O`, for which the pKd is 6.33 in assay [7] and 6.35 in [8].

For the compound H-KEEKDINNNVKKT-OH, the pKd in assay [8] was 7.89.

Regarding `CC[C@H](C)[C@@H]1NC(=O)[C@@H](CC(=O)O)NC(=O)c2ccccc2NC(=O)[C@H](CC(N)=O)NC(=O)[C@H](CC(N)=O)NC(=O)[C@@H](CC(N)=O)NC1=O`, the K in assay [2] was 11 ×10⁵ /M/s; in assay [3], 6 ×10⁻² /s. For the same compound, the “Inhibition” value in [4] was “Active”. In addition, the outcome in assay [6] was Active.

Consider `CC[C@@H](C)[C@@H]1NC(=O)[C@H](CC(=O)O)OCCNC(=O)[C@@H](CC(N)=O)NC(=O)[C@@H](CC(N)=O)NC(=O)[C@@H](CC(N)=O)NC1=O`, for which the K in assay [2] is 4.7 ×10⁵ /M/s; in assay [3] it was 26 ×10⁻² /s. Also, the “Inhibition” value in assay [4] was “Active”. Also, the Activity in assay [9] was 25%. The result in assay [6] was inactive.

In the case of `CC[C@H](C)[C@@H]1NC(=O)[C@H](CC(=O)O)NC(=O)[C@H](C(C)C)NC(=O)[C@@H](NC(C)=O)CSSC[C@@H](C(N)=O)NC(=O)[C@H](CC(N)=O)NC(=O)[C@H](CC(N)=O)NC(=O)[C@H](CC(N)=O)NC1=O` (Ac-CVDINNNC-NH2; disulfide 1-8), in assay [6], the result was Active.

In the case of `CC[C@H](C)[C@@H]1NC(=O)[C@H](CC(=O)O)NC(=O)c2ccccc2NC(=O)[C@H](CC(N)=O)NC(=O)[C@H](CC(N)=O)NC(=O)[C@H](CC(N)=O)NC1=O`, the pKd is 7.27 in assay [7] and 7.31 in assay [8].

As to `CC[C@H](C)[C@@H]1NC(=O)[C@@H](CC(=O)O)OCC(=O)N(C)NC(=O)[C@H](CC(N)=O)NC(=O)[C@H](CC(N)=O)NC(=O)[C@H](CC(N)=O)NC1=O`, the pKd is 7.00 in assay [7] and 7.08 in assay [8].
